Screens deposited in PubChem BioAssay by several laboratories.
Autophagy HCS: autophagy modulation, high-content screen; 190,000 tested, 0.98% active; AID 463193; calls only at 10 µM (by protocol); MEF GFP-LC3 puncta imaging; test concentration mostly 10 µM;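 active = percentage of spot-positive cells more than 3 SD above its plate mean, without a fluorescence outlier flag or 80% toxicity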
Wee1 stabilizer: human Wee1 degradation inhibition, primary screen. P30291. HeLa Luc-Wee1K328M stability, luciferase luminescence; 100% = proteasome inhibitor MG132 effect. reporter increase, % at 5 µM. 220,000 tested, 1.2% active;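 active = activation above the mean of all tested compounds plus 3 SD, set per screening run, cut at about 8.8% in these data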;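 also: cells exposed to compound for 20 h before luminescence read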
Target sequence (P30291 whole entry K328M): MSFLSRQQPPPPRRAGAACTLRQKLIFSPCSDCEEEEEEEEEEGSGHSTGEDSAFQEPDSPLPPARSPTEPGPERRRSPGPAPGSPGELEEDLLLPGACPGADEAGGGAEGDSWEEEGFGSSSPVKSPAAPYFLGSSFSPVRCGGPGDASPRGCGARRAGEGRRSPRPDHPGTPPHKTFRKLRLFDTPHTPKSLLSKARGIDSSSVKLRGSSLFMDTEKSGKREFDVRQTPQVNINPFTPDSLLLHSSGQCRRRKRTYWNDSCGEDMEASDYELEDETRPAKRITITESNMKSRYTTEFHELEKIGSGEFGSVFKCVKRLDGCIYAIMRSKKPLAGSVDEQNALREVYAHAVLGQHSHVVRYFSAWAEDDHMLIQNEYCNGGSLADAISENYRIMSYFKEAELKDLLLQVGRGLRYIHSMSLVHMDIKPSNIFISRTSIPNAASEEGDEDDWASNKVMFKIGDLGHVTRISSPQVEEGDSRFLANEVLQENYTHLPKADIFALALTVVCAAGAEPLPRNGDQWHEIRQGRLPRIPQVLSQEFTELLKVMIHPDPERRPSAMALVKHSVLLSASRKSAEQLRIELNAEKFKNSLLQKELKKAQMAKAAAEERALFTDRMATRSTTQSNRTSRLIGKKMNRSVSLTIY
Insulin prom up: MIN6 insulin promoter up-regulation. z-score at 5 µM. 190,000 tested, 0.3% active. MIN6 insulin promoter-GFP reporter, high-content imaging; hits give high values. AID 1625;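 active = z-score above 3 at 5 µM with at least 500 cells counted in the well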
MT stabilize HCS: microtubule stabilizers in HeLa cells; % tubulin-high responders, % at 10 µM; 200,000 tested, 0.83% active; HeLa tubulin immunostaining HCS, 24 h; share of cells brighter than vehicle mean+2SD; AID 2205;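 active = plate Z-score above 3 for both tubulin-high and condensed-nucleus cell shares, with cell loss under 80%, at 10 µM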;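 also: anti alpha tubulin signal scored within the nucleus-defined area of each cell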
bCat nuc transl: alters nuclear translocation of beta-catenin in HeLa cells | nuclear translocation activity, % at 5 µM | immunofluorescence imaging | 190,000 tested, 0.3% active | AID 1665;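 active = nuclear translocation activity above 50% at 5 µM, with a well cell count of 50 or more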;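 also: per-cell ratio of nuclear to cytoplasmic median beta-catenin stain intensity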
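Test system: human HeLa cells, endogenous beta-catenin. Times: 24 h compound exposure, 37°C. Measured by: beta-catenin immunofluorescence imaging with DAPI.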
Wee1 stab conf: human Wee1 degradation inhibition, confirmation; HeLa Luc-Wee1K328M degradation, luminescence; vehicle 0%, proteasome-blocked wells 100%; shares compounds with Wee1 stabilizer; AID 1410; activation, % at 5 µM; 1,100 tested, 4% active; in the data active = activation above about 8.9%
Hits are given with their value; - = inactive; . = no result shown; + = active, no number. A selection: hits, their analogues and other compounds. The true share with any hit is near 2.9%.

SMILES	Autophagy HCS	Wee1 stabilizer	Insulin prom up	MT stabilize HCS	bCat nuc transl	Wee1 stab conf
O=C(O)CCCn1cc(NC(=O)c2cccc(F)c2)cn1	-	13	.	-	-	-
COc1ccc(OC)c2sc(N3CCN(c4ccccc4)CC3)nc12	-	21.8	.	-	.	-
Cc1ccnc(NC(=S)NC(=O)/C=C/c2ccc(Cl)cc2)c1	-	-	-	-	.	.
CC(=O)Nc1cccc(CP(=O)(c2ccccc2)c2ccccc2)c1	.	-	-	.	-	.
C(=C\c1ccco1)/c1nc2ccccc2[nH]1	-	13.6	-	-	-	-
CCCCCCCC1(C)NC(=O)N(c2ccccc2)N1 (stereo not given)	-	14	-	-	-	-
O=C(Nc1ccccc1)Nc1ccc(Br)cc1F	-	-	-	-	-	.
COc1ccc(CNC(=O)CNC(=O)c2c(C)nn(C)c2Cl)cc1	-	-	.	-	-	.
CCc1nc(SCC(=O)c2cccs2)c2oc3ccccc3c2n1	-	-	-	-	-	.
CC(=O)Nc1ccc(S(=O)(=O)NCc2ccncc2)cc1	-	12	-	-	-	-
CCOc1cc(NC(=S)NCCCN2CCOCC2)c(OCC)cc1NC(=O)C1CCCCC1	-	-	-	-	-	.
CC(C)N1C/C(=C/c2cccnc2)C(=O)/C(=C/c2cccnc2)C1	-	-	-	-	-	.
COCCCNCC(O)COc1ccccc1F (stereo not given)	-	-	-	-	-	.
CC1(C)CC(=O)C2=C(C1)N=C1SCCC(=O)N1C2c1cccc([N+](=O)[O-])c1 (stereo not given)	-	12	-	-	-	-
O=C(c1ccc([N+](=O)[O-])cc1Cl)N1CCN(c2ccccn2)CC1	.	-	-	.	-	.
CCCn1ncc(CN2CCN(Cc3ccc(C)o3)C(CCO)C2)c1C (stereo not given)	.	11.2	-	.	-	-
CC(C)NS(=O)(=O)c1ccc(OCC(=O)N2CCc3ccccc3C2)cc1	-	13	-	-	-	-
Fc1ccccc1/C=N/Nc1ncnc2ccccc12	-	11.5	-	-	-	-
Cc1ccc(N2C(=O)CC(NNC(=O)Cc3ccc(F)cc3)C2=O)cc1Cl (stereo not given)	.	-	-	.	-	.
CCCCNC(=O)NC12CC3CC(CC(C3)C1)C2	-	22	-	-	-	-
Cc1cc(C)cc(N(CCC(=O)Nc2nnc(C)s2)S(=O)(=O)c2ccc(Cl)cc2)c1	-	-	-	-	-	.
CCOC(=O)C(Cc1ccccc1)NC(=O)Cn1nnc(-c2ccc(SC)cc2)n1 (stereo not given)	-	13.0	-	-	-	-
Cc1ccc(C)c2[nH]c(=O)c(CN(CC3CCCO3)S(=O)(=O)c3ccc4c(c3)OCCO4)cc12 (stereo not given)	+	-	-	-	-	.
Cc1ccc(CNC(=O)CC2C(=O)Nc3c2c(=O)n(C)c(=O)n3Cc2ccccc2)cc1 (stereo not given)	-	-	-	-	-	.
COCCn1c(SCC(=O)Nc2ccc(F)cc2)nc2c(oc3ccccc32)c1=O	-	11	-	-	-	-
SMILES	Autophagy HCS	Wee1 stabilizer	Insulin prom up	MT stabilize HCS	bCat nuc transl	Wee1 stab conf
CCOC(=O)c1c(C)sc2c1N(C(=O)CCl)c1cc(Cl)ccc1S2	+	-	-	-	-	.
C/C(=N\NC(=O)Cc1cccc2ccccc12)c1ccncc1	-	-	-	-	.	.
COC(=O)C1=C(N)Oc2cc(C)n(Cc3cccnc3)c(=O)c2C1c1cc(OC)ccc1OC (stereo not given)	-	-	-	-	-	.
CCn1c(Cn2nnc(-c3ccccc3)n2)nnc1SCC(=O)Nc1cccc(C(C)=O)c1	-	-	-	-	-	.
COC(=O)CC1=NN(c2ccc(OC)cc2)C(=O)C1	-	11.6	-	-	-	-
CCn1c(=O)c([N+](=O)[O-])c(N2CCN(Cc3ccc4c(c3)OCO4)CC2)c2ccccc21	.	-	-	.	-	.
O=C(N/N=C/c1ccc(Cl)cc1)c1cc2c(s1)-c1ccccc1CC2	-	26.3	-	34.6	-	-
C=C(C)CNC(=S)N/N=C/C1=CCC2CC1C2(C)C (stereo not given)	-	-	-	-	-	.
COc1ccc2c(=O)c(-c3ccccc3)coc2c1	-	9.9	-	-	-	-
CC(C)NS(=O)(=O)c1ccc(OCC(=O)N(C)Cc2ccccc2)cc1	-	-	.	-	-	.
Cc1nn(-c2ccccc2)c(C)c1-c1cc(C(=O)N/N=C/c2cccnc2)[nH]n1	-	19	-	-	-	-
CCOCCCNC(=S)Nc1ccc(S(N)(=O)=O)cc1	-	13.4	-	-	.	-
O=C(NCc1cccs1)C(=O)c1cn(CC(=O)N2CCCC2)c2ccccc12	-	-	-	-	-	.
NC(=O)c1ccc(Br)c(S(=O)(=O)N2CCCCC2)c1	-	-	.	-	-	.
COC(=O)C1CCN(C(=O)/C=C/c2ccc(OC)cc2)CC1	-	11	-	-	-	10
S=C(Nc1ccc(Cl)cc1)c1nc2ccccc2s1	-	-	-	-	-	.
COc1ccc(C2=NOC(C(=O)NCc3cccs3)C2)cc1OC (stereo not given)	-	-	-	41.2	.	.
Cc1ccc(NC(=O)c2noc3c2CCCCC3)cc1C	-	12.7	-	-	.	-
Cc1ccc(C(=O)N2CCN(c3ccccc3Cl)CC2)cc1[N+](=O)[O-]	-	-	-	-	-	.
COc1ccc(NC(=S)c2ccc(N(C)C)cc2)cc1	-	13	-	-	-	-
COCCCn1c(=S)[nH]c2sc3c(c2c1=O)CCCS3	-	-	-	-	-	.
CCOCCCNC(=S)N1C2CCC1CC(NC(=O)NC13CC4CC(CC(C4)C1)C3)C2 (stereo not given)	-	12	-	-	-	-
CC(=O)Nc1ccc(S(=O)(=O)Nc2nc3cc4c(cc3nc2Cl)OCCO4)cc1	.	11	-	.	-	-
CC1c2ccsc2CCN1C(=O)NC(=O)c1ccc(Cl)cc1 (stereo not given)	.	14	-	.	-	-
O=C(O)C1CCCN1S(=O)(=O)c1ccc2ccccc2c1 (stereo not given)	-	-	-	-	-	.
SMILES	Autophagy HCS	Wee1 stabilizer	Insulin prom up	MT stabilize HCS	bCat nuc transl	Wee1 stab conf
O=C(Cc1ccccc1)c1c[nH]c(C(=O)NCCCN2CCOCC2)c1	-	-	-	-	-	.
CC(C(=O)c1c[nH]c(C(=O)N=CN(C)C)c1)c1ncc(C(F)(F)F)cc1Cl (stereo not given)	-	13.5	-	-	-	-
O=c1c(Cc2c(F)cccc2Cl)c(O)ccn1CC1CCCO1 (stereo not given)	-	12.2	-	-	-	-
Oc1c(CN2CCOCC2)ccc2ccccc12	-	11	-	-	-	-
COc1cccc(C2=NOC(C(=O)N3CCN(c4ccccc4)CC3)C2)c1OC (stereo not given)	.	31	-	-	-	-
O=C(Cn1cncn1)c1ccc(F)cc1F	-	-	-	-	-	.
CC(C)NC(=S)N=Nc1c(O)[nH]c2ccc(C(C)C)cc12	-	15	-	-	-	-
Cc1cc(NC(=O)c2cccs2)n(-c2nc3ccccc3[nH]2)n1	-	-	-	-	-	.
